Columns and labels:
Plasmodium falciparum [1] = assay: Antimalarial activity against Plasmodium falciparum D6 assessed as plasmodial LDH activity after 72 hrs; format: functional, organism-based
How it was run: (§1)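 P. falciparum D6 (chloroquine-sensitive) and W2 (chloroquine-resistant) clones screened in vitro alongside Vero cytotoxicity, up to a highest concentration of 12.5; IC50 determined.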

[2] = Selectivity index, IC50 for african green monkey Vero cells to IC50 for Plasmodium falciparum W2; format: functional
How it was run: (§2)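 Selectivity index is the cytotoxicity IC50 in Vero cells divided by the antimalarial IC50 against the stated P. falciparum clone (D6 or W2).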

Plasmodium falciparum [3] = assay: Antimalarial activity against Plasmodium falciparum W2 assessed as plasmodial LDH activity after 72 hrs; format: functional, organism-based; how it was run: as §1
Vero = assay: Cytotoxicity against african green monkey Vero cells at 12.5 uM; format: cell-based; details: chlorocebus sabaeus
How it was run: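 Mammalian kidney Vero cells screened in vitro for cytotoxicity, in parallel with the antimalarial screen, up to a highest concentration of 12.5.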

[4] = Selectivity index, IC50 for african green monkey Vero cells to IC50 for Plasmodium falciparum D6; format: functional; how it was run: as §2
[5] = Plasmodium falciparum, D6, 72 h, read-out: IC50
[6] = Plasmodium falciparum, W2, 72 h, read-out: IC50

SMILES | IC50 (Plasmodium falciparum [1]; [5]) [nM] | Ratio IC50 [2] | IC50 (Plasmodium falciparum [3]; [6]) [nM] | Activity (Vero) | Ratio IC50 [4] | IC50 (Plasmodium falciparum [1]) | IC50 (Plasmodium falciparum [3])
O=Cc1ccc(C2OOC(c3ccccc3)OO2)cc1 (stereo not given) | 13200 | >1 | > 17500 | Non-toxic | >1.3 |  | 
Cc1cccc(C2OOC(c3ccc(C=O)cc3)OO2)c1 (stereo not given) |  |  |  | Non-toxic |  | Not Active | Not Active
Cc1ccccc1C1OOC(c2ccc(C=O)cc2)OO1 (stereo not given) |  |  |  | Non-toxic |  | Not Active | Not Active
CCc1ccc(C2OOC(c3ccc(C=O)cc3)OO2)cc1 (stereo not given) | 10900 | >2.6 | 5990 | Non-toxic | >1.4 |  | 
CC(C)c1ccc(C2OOC(c3ccc(C=O)cc3)OO2)cc1 (stereo not given) | 6990 | >4.9 | 3110 | Non-toxic | >2.2 |  | 
Cc1ccc(C2OOC(c3ccc(/C=N/C4CCCCC4)cc3)OO2)cc1 (stereo not given) | 1900 | >7 | 1850 | Non-toxic | >6.8 |  | 
Cc1ccc(C2OOC(c3ccc(/C=N\c4ccccc4)cc3)OO2)cc1 (stereo not given) | 7740 | >2.4 | 5530 | Non-toxic | >1.7 |  | 
Cc1ccc(C2OOC(c3ccc(/C=N/Cc4ccccc4)cc3)OO2)cc1 (stereo not given) | 4800 | >2 | 6400 | Non-toxic | >2.6 |  | 
Cc1ccc(C2OOC(c3ccc(/C=N/CCc4ccccc4)cc3)OO2)cc1 (stereo not given) | 1540 | >8.2 | 1490 | Non-toxic | >7.9 |  | 
Cc1ccc(C2OOC(c3ccc(/C=N\c4ccc(Cl)cc4)cc3)OO2)cc1 (stereo not given) | 1460 | >8.2 | 1460 | Non-toxic | >8.2 |  | 
Cc1ccc(C2OOC(c3ccc(/C=N\c4ccc(Br)cc4)cc3)OO2)cc1 (stereo not given) | 7950 | >2.6 | 4090 | Non-toxic | >1.4 |  | 
Cc1ccc(C2OOC(c3ccc(/C=N\c4ccccc4S)cc3)OO2)cc1 (stereo not given) | 6860 | >2.4 | 5080 | Non-toxic | >1.8 |  | 
Cc1ccc(C2OOC(c3ccc(/C=N\CCO)cc3)OO2)cc1 (stereo not given) | 2820 | >6.1 | 2370 | Non-toxic | >5.1 |  | 
Cc1ccc(C2OOC(c3ccc(/C=N\N)cc3)OO2)cc1 (stereo not given) | 2590 | >9 | 1260 | Non-toxic | >9 |  | 
Cc1ccc(C2OOC(c3ccc(CNCc4ccccc4)cc3)OO2)cc1 (stereo not given) | 3440 | >3.7 | 3440 | Non-toxic | >3.7 |  | 
Cc1ccc(C2OOC(c3ccc(CNCCc4ccccc4)cc3)OO2)cc1 (stereo not given) | 7670 | >1.9 | 6390 | Non-toxic | >1.6 |  | 
Cc1ccc(C2OOC(c3ccc(CNc4ccccc4S)cc3)OO2)cc1 (stereo not given) | 2190 | >7.6 | 1590 | Non-toxic | >5.5 |  | 
OCc1ccc(C2OOC(c3ccccc3)OO2)cc1 (stereo not given) | 3090 | >9.5 | 1820 | Non-toxic | >5.6 |  | 
Cc1ccc(C2OOC(c3ccc(CO)cc3)OO2)cc1 (stereo not given) | 1830 | >6.8 | 2420 | Non-toxic | >9 |  | 
Cc1cccc(C2OOC(c3ccc(CO)cc3)OO2)c1 (stereo not given) | 1280 | >11.9 | 1380 | Non-toxic | >12.9 |  | 

SMILES | IC50 (Plasmodium falciparum [1]; [5]) [nM] | Ratio IC50 [2] | IC50 (Plasmodium falciparum [3]; [6]) [nM] | Activity (Vero) | Ratio IC50 [4] | IC50 (Plasmodium falciparum [1]) | IC50 (Plasmodium falciparum [3])
Cc1ccccc1C1OOC(c2ccc(CO)cc2)OO1 (stereo not given) | 2150 | >8.7 | 1900 | Non-toxic | >7.7 |  | 
CCc1ccc(C2OOC(c3ccc(CO)cc3)OO2)cc1 (stereo not given) | 1580 | 14.4 | 1090 | Non-toxic | 9.9 |  | 
CC(C)c1ccc(C2OOC(c3ccc(CO)cc3)OO2)cc1 (stereo not given) | 2020 | >7.9 | 1890 | Non-toxic | >7.4 |  | 
Cc1ccc(C2OOC(c3ccc(COS(C)(=O)=O)cc3)OO2)cc1 (stereo not given) | 7640 | >1.6 | 8180 | Non-toxic | >1.7 |  | 
CCc1ccc(C2OOC(c3ccc(COS(C)(=O)=O)cc3)OO2)cc1 (stereo not given) | 4990 | >3.2 | 3940 | Non-toxic | >2.5 |  | 
Cc1ccc(C2OOC(c3ccc(CNc4ccccc4)cc3)OO2)cc1 (stereo not given) | 1840 | >8.2 | 1590 | Non-toxic | >7.1 |  | 
Cc1ccc(C2OOC(c3ccc(CNc4cccc5ccccc45)cc3)OO2)cc1 (stereo not given) |  |  |  | Non-toxic |  | Not Active | Not Active
Cc1ccc(C2OOC(c3ccc(CN(C)c4ccccc4)cc3)OO2)cc1 (stereo not given) | 1510 | >6 | 2110 | Non-toxic | >8.4 |  | 
Cc1ccc(NCc2ccc(C3OOC(c4ccc(C)cc4)OO3)cc2)cc1 (stereo not given) |  |  |  | Non-toxic |  | Not Active | Not Active
Cc1ccc(C2OOC(c3ccc(CNc4cccc(C)c4)cc3)OO2)cc1 (stereo not given) | 2640 | >5.3 | 2380 | Non-toxic | >4.8 |  | 
Cc1ccc(C2OOC(c3ccc(CNc4ccccc4C)cc3)OO2)cc1 (stereo not given) |  |  |  | Non-toxic |  | Not Active | Not Active
Cc1ccc(C2OOC(c3ccc(CNc4cccc(Cl)c4)cc3)OO2)cc1 (stereo not given) |  |  |  | Non-toxic |  | Not Active | Not Active
CCc1ccc(C2OOC(c3ccc(C(=O)O)cc3)OO2)cc1 (stereo not given) |  |  |  | Non-toxic |  | Not Active | Not Active
Cc1ccc(C2OOC(c3ccc(C(=O)NCCO)cc3)OO2)cc1 (stereo not given) |  |  |  | Non-toxic |  | Not Active | Not Active
Cc1ccc(C2OOC(c3ccc(C(=O)NCCCO)cc3)OO2)cc1 (stereo not given) |  |  |  | Non-toxic |  | Not Active | Not Active
Cc1ccc(C2OOC(c3ccc(C(=O)NCCCCCCO)cc3)OO2)cc1 (stereo not given) |  |  |  | Non-toxic |  | Not Active | Not Active
CCCCNC(=O)c1ccc(C2OOC(c3ccc(C)cc3)OO2)cc1 (stereo not given) |  |  |  | Non-toxic |  | Not Active | Not Active
CCCCCNC(=O)c1ccc(C2OOC(c3ccc(CC)cc3)OO2)cc1 (stereo not given) |  |  |  | Non-toxic |  | Not Active | Not Active
Cc1ccc(C2OOC(c3ccc(C=O)cc3)OO2)cc1 (stereo not given) |  |  |  | Non-toxic |  | Not Active | Not Active
CCN(CC)CCCC(C)Nc1ccnc2cc(Cl)ccc12 (stereo not given) [CHLOROQUINE] |  |  |  | Non-toxic |  |  | 
